Assay results taken from publication PMC3013634 (FEMS microbiology letters, 2009).

Target: T1, sPBP 6 (Escherichia coli, UniProt P08506)
T1 sequence (P08506 28-388 limits assumed): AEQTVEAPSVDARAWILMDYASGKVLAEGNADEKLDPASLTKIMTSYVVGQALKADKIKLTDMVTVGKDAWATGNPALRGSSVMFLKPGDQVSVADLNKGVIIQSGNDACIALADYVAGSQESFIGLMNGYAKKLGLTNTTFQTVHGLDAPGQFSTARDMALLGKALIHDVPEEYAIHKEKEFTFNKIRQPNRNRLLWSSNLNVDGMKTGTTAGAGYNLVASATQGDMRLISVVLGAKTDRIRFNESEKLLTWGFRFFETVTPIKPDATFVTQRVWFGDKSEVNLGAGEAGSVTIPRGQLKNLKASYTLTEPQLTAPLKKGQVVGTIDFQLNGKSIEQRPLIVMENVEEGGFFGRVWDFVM
Assay: acylation rate, fluorescent labelling, SDS-PAGE densitometry
Assay type: binding
Settings: covalent; labelled compound; active-site serine acylation; 25-100 μM, 30-120 s
Procedure, shortened: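 Enzyme (250 μg) was incubated with BOCILLIN FL at 25, 50 or 100 μM for 30–120 s, then run on 12% SDS-PAGE and fluorescence-scanned (488/526 nm). Pseudo-first-order ka came from bound density relative to saturation, and k2/K from the slope of ka versus concentration.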

Compound: Cc1cc(C)n2c1C=C1C=CC(CCC(=O)Nc3ccc(OCC(=O)N[C@@H]4C(=O)N5[C@@H]4SC(C)(C)[C@@H]5C(=O)[O-])cc3)=[N+]1[B-]2(F)F.[Na+] [BOCILLIN FL]
- k2/K / M^-1 s^-1: 1900 ± 65.5 M⁻¹ s⁻¹
